Activity calls are given as the source filed them. The rule behind the calls is not given here.
Legend:
Plasmodium falciparum [1] = assay: Antimalarial activity against Plasmodium falciparum PfV1S0176/N10 infected in immunodeficient HM-IL2Rgamma null mouse after 7 days; format: functional
Plasmodium falciparum [2] = assay: Antimalarial activity against Plasmodium falciparum Pf3D70087/N9 infected in immunodeficient HM-IL2Rgamma null mouse after 7 days; format: functional
Outline: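 Four-day test in female NOD-scid IL2Rγnull mice engrafted by daily i.p. injections of human erythrocytes. Mice were infected i.v. with 20 × 10^6 Pf3D70087/N9-infected hE, then randomized 3 days later (3/group) and dosed orally once daily for 4 days. Day-7 parasitemia was measured by SYTO-16/TER-119 flow cytometry relative to vehicle. ED90 came from a sigmoid dose-response fit.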

Plasmodium falciparum [3] = assay: Antimalarial activity against Plasmodium falciparum Pf3D70087/N9 infected in immunodeficient HM-beta2 m null mouse after 7 days; format: functional
Plasmodium falciparum [4] = assay: Antimalarial activity against Plasmodium falciparum Pf3D70087/N9 infected in immunodeficient HM-IL2Rgamma null mouse assessed as decreased parasitemia at 50 mg/kg, po for 4 days after 28 days; format: functional, organism-based; set-up: dose 50 mg/kg
Outline: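 Engrafted NOD-scid IL2Rγnull mice each carried about […] Pf3D70087/N9-infected hE. They were dosed orally at 50 mg/kg once daily for four consecutive days. Peripheral blood was checked for parasites up to at least 28 days after treatment ended.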

Compound	ED90 (Plasmodium falciparum [1])	ED90 (Plasmodium falciparum [2])	ED90 (Plasmodium falciparum [3])	Activity (Plasmodium falciparum [4])
Cc1[nH]c(CO)c(-c2ccc(Oc3ccc(OC(F)(F)F)cc3)cc2)c(=O)c1Cl	<1 mg/kg	0.6 mg/kg	0.6 mg/kg	
C[C@H]1[C@H](OC(=O)CCC(=O)O)O[C@@H]2O[C@@]3(C)CC[C@H]4[C@H](C)CC[C@@H]1[C@@]24OO3 [ARTESUNATE]	<20 mg/kg	12.9 mg/kg	12.7 mg/kg	
CCN(CC)CCCC(C)Nc1ccnc2cc(Cl)ccc12 (stereo not drawn) [CHLOROQUINE]	>50 mg/kg	4.9 mg/kg	4.4 mg/kg	Active
CCc1nc(N)nc(N)c1-c1ccc(Cl)cc1 [PYRIMETHAMINE]	>50 mg/kg	0.5 mg/kg	0.9 mg/kg	

From ChEMBL document CHEMBL1649209, “Improved murine model of malaria using Plasmodium falciparum competent strains and non-myelodepleted NOD-scid IL2Rgammanull mice engrafted with human erythrocytes” (2009)
